Assay outcomes as filed in PubChem.
B2AR ag: beta2AR agonists driving receptor internalization, primary screen, cell-based, FAP fluorogen, flow cytometry; Beta-2 adrenergic receptor (Homo sapiens), P07550; Am2.2-beta2AR cells; response, % (concentration not given with the values); 340,000 compounds, 0.43% hits;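 active means response above a set limit, near 3 SD of response in nonfluorescent compounds, cut at about 42% in these data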
Target sequence (P07550 whole entry, looked up): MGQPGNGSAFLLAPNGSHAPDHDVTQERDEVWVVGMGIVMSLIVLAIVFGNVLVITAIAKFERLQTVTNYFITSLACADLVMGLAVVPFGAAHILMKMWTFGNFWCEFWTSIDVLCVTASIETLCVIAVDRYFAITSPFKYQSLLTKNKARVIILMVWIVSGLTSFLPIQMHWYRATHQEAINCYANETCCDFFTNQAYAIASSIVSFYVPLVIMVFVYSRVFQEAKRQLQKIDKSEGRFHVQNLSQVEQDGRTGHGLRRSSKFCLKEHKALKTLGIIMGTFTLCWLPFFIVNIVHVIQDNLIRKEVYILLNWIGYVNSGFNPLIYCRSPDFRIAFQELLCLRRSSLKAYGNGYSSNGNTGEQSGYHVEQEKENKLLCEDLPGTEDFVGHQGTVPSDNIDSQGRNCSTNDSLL
XBP1 UPR activ: activators of adaptive XBP1 UPR arm, primary screen, cell-based, CHO-XBP1 luciferase reporter, luminescence, uHTS. IRE1-XBP1 UPR activation; percent of tunicamycin response, DMSO as zero. activation, % at 20 µM. 330,000 compounds, 0.33% hits;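 active means versus positive control, 20 µM dose yields 30% or more activation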;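 further: 100% = tunicamycin at 10 µg/mL and 0% = DMSO only wells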
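Material: CHO-XBP1 cells stably carrying IRE1-XBP1-driven luciferase reporter / Amount: 1000 cells per well / Compound: 20 µM, 1% DMSO / Times: 6 h treatment, 37 °C / Detection: luciferase luminescence / Measure: % activation of reporter signal versus tunicamycin and DMSO controls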
UPR CHOP act: activators of apoptotic CHOP UPR arm, primary screen, cell-based, CHO-CHOP luciferase reporter, luminescence, uHTS | UPR activation; percent of tunicamycin response over DMSO baseline | activation, % at 10 µM | 330,000 compounds, 0.34% hits | AID 449763, 2010;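 active means at 10 µM dose, activation of 40% or more, normalized to positive control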;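 further: 100% = tunicamycin at 10 µg/mL and 0% = DMSO alone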
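Test system: CHO-CHOP cells, stable luciferase reporter of PERK-eIF2a-CHOP signalling | Quantity: 500 CHO-CHOP cells per well | Buffer or medium: F12 plus 10% serum | Compound dosing: 10 µM single point, 0.5% DMSO | Schedule: 6 h compound treatment, 37 °C | Signal: Luciferase luminescence | Control set: Tunicamycin high control, DMSO low control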
VLA-4 inh: inhibition in human VLA-4 binding assay, primary screen, VLA-4 allosteric modulator project, MLPCN library, flow cytometry, VLA-4 expressing cells; 330,000 compounds, 0.2% hits; inhibition, % (about 7 µM as worked out from the volumes in the protocol); ligand binding flow cytometry; Integrin alpha-4 (Homo sapiens), P13612; in the data active means inhibition above about 50%
CHOP inh: inhibitors of CHOP promoter induction, primary screen, cell-based, unfolded protein response, luciferase reporter; CHO-K1 CHOP-promoter luciferase, tunicamycin-induced, 15-18 h; inhibition, % at 10 µM; 220,000 compounds, 3.8% hits; AID 2732, 2010;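 active means compounds that reduced the stress-induced luciferase reporter signal by more than about 70% of percent inhibition, limit read from the data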;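 further: 0% = tunicamycin plus vehicle and 100% = wells without tunicamycin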
Numbers without * were called inactive; ! = not active in a repeat. Shown is part of a subset that was picked to be rich in hits.

How did C=CCn1c(SCC(=O)Nc2cccc(S(N)(=O)=O)c2)nnc1C1CCCCC1 do in these assays?
B2AR ag: -3; XBP1 UPR activ: 0; UPR CHOP act: -2; VLA-4 inh: 7

How did COc1cc(OC)cc(C(=O)NC2CCN(CCCOc3ccccc3)CC2)c1 do in these assays?
B2AR ag: 2; XBP1 UPR activ: -4; UPR CHOP act: -2; VLA-4 inh: 1

How did Cc1ccc(CCc2nnc(SCC(=O)Nc3cccc(Cl)c3)n2-c2ccccc2)o1 do in these assays?
B2AR ag: 8; XBP1 UPR activ: -1; UPR CHOP act: -1; VLA-4 inh: -11; CHOP inh: 85*

Results for CCOCCOc1nc(C)cc(C)c1S(=O)(=O)c1ccccc1C ?
B2AR ag: -4; XBP1 UPR activ: 3; UPR CHOP act: 1; VLA-4 inh: 9; CHOP inh: 15

What do the screens show for `CCOc1ccccc1NC(=O)Cn1nnc(-c2ccc(OCC)c(OCC)c2)n1`?
B2AR ag: -5; XBP1 UPR activ: -3; UPR CHOP act: -3; VLA-4 inh: -13; CHOP inh: 87*

Results for Oc1c(C(c2cccs2)N2CCN(c3ccccc3)CC2)ccc2cccnc12 (centres undefined) ?
XBP1 UPR activ: 4; UPR CHOP act: 87*; VLA-4 inh: 20; CHOP inh: 99*

Results for CCOc1ccc(NC(=O)c2cn(CC(C)C)c(=O)c3c2c2ccccc2n3C)cc1 ?
B2AR ag: 28; XBP1 UPR activ: 7; UPR CHOP act: 1; VLA-4 inh: -4; CHOP inh: 90*

What do the screens show for `CCOC(=O)C1CCN(S(=O)(=O)c2ccc(Br)c(OCC)c2)CC1`?
B2AR ag: -14; XBP1 UPR activ: -1; UPR CHOP act: 1; VLA-4 inh: 13; CHOP inh: 88*

Results for O=C(O)c1cc(S(=O)(=O)NCCOc2ccccc2)ccc1Cl ?
B2AR ag: -8; XBP1 UPR activ: -3; UPR CHOP act: 1; VLA-4 inh: -16

Results for O=C1N/C(=N\N=C\c2cccs2)SC1Cc1ccc(Cl)cc1Cl (centres undefined) ?
B2AR ag: -3; XBP1 UPR activ: 2; UPR CHOP act: 1; VLA-4 inh: 10; CHOP inh: 44

What do the screens show for `Cc1sc2nc(C(C)C)nc(SCC(=O)NC3CC3)c2c1C`?
B2AR ag: -12; XBP1 UPR activ: 3; UPR CHOP act: 1; VLA-4 inh: 8

What do the screens show for `CCC(C)C(NC(=O)c1ccccc1NC(=O)c1ccc(OC)cc1)C(=O)NCc1ccco1` (centres undefined)?
B2AR ag: 16; XBP1 UPR activ: -1; UPR CHOP act: 0; VLA-4 inh: 4; CHOP inh: 71*

How did Cc1cc(NC(=O)c2c(F)cccc2Cl)n(-c2nc3ccccc3[nH]2)n1 do in these assays?
B2AR ag: 5; XBP1 UPR activ: 0; UPR CHOP act: -2; VLA-4 inh: 3; CHOP inh: 75*

Results for Cc1cc(C(=O)NC(C)c2ccc3c(c2)OCO3)cs1 (centres undefined) ?
B2AR ag: -5; XBP1 UPR activ: 1; UPR CHOP act: 0; VLA-4 inh: 10; CHOP inh: 74*

Results for O=[N+]([O-])c1ccc(NCc2ccc(Cl)cc2)nc1 ?
B2AR ag: 8; XBP1 UPR activ: -2; UPR CHOP act: 1; VLA-4 inh: 17; CHOP inh: -11

What do the screens show for `CCOc1ccc(Br)cc1S(=O)(=O)NC1=NCCCCC1`?
B2AR ag: -1; XBP1 UPR activ: -1; UPR CHOP act: 0; VLA-4 inh: 15

How did Oc1ccc(/C=N\Nc2cc(N3CCOCC3)nc(N3CCOCC3)n2)c(O)c1 do in these assays?
B2AR ag: 24; XBP1 UPR activ: 2; UPR CHOP act: 4; VLA-4 inh: 19; CHOP inh: -34

What do the screens show for `CC(C)(C)C1(O)CC(C(F)(F)F)=NN1C(=O)CCCc1ccccc1` (centres undefined)?
B2AR ag: 3; XBP1 UPR activ: -1; UPR CHOP act: 0; VLA-4 inh: 8; CHOP inh: 88*

How did O=c1c(C(c2ccc(Cl)cc2)c2c(O)nc3n(c2=O)CCS3)c(O)nc2n1CCS2 do in these assays?
B2AR ag: -7; XBP1 UPR activ: 0; UPR CHOP act: 0; VLA-4 inh: 8; CHOP inh: 5

How did Oc1c(Cl)cc(Cl)cc1C=Nc1ccc2c(c1)OCCO2 do in these assays?
B2AR ag: 9; XBP1 UPR activ: -1; UPR CHOP act: -2; VLA-4 inh: 8; CHOP inh: 87*

How did CCn1nc(C(=O)O)c(=O)c2cc3c(cc21)OCO3 do in these assays?
B2AR ag: 3; XBP1 UPR activ: -5; UPR CHOP act: -1; VLA-4 inh: -1; CHOP inh: 96*!

How did CC(=O)Oc1c(Sc2ccccc2[N+](=O)[O-])c(C)nn1C(C)(C)C do in these assays?
B2AR ag: 3; XBP1 UPR activ: -2; UPR CHOP act: -1; VLA-4 inh: -9; CHOP inh: 75*

Results for O=C(NCc1nc(-c2ccccc2)no1)c1ccc2c(c1)OCO2 ?
B2AR ag: 0; XBP1 UPR activ: -2; UPR CHOP act: 0; VLA-4 inh: -5; CHOP inh: 0

How did CCc1ccc(CN(C)C(=O)c2cc(COc3ccc(-n4cncn4)cc3)on2)cc1 do in these assays?
B2AR ag: -5; XBP1 UPR activ: -3; UPR CHOP act: 4; VLA-4 inh: 14

How did CC(OC(=O)C1=COCCO1)C(=O)Nc1ncc(Cl)cc1Cl (centres undefined) do in these assays?
B2AR ag: -1; XBP1 UPR activ: -3; UPR CHOP act: 1

What do the screens show for `COc1ccc(-c2noc(CN(C(=O)c3c(-c4ccccc4Cl)noc3C)C(C)C)n2)cc1`?
B2AR ag: -1; XBP1 UPR activ: -4; UPR CHOP act: -4; VLA-4 inh: -7; CHOP inh: 72*

Results for Cc1cc(N=Cc2c(O)n(-c3ccc(C)c(C)c3)c(=O)c3ccccc23)no1 ?
CHOP inh: 67

Results for Cc1cccc(N2CCN(C(=O)Cn3sc4nc(C)cc(C)c4c3=O)CC2C)c1 (centres undefined) ?
B2AR ag: 29; XBP1 UPR activ: -4; UPR CHOP act: 22; VLA-4 inh: 10; CHOP inh: 99*

How did Cc1cc(C)c(S(=O)(=O)Nc2ncccc2C)c(C)c1 do in these assays?
B2AR ag: -4; XBP1 UPR activ: -2; UPR CHOP act: 2; VLA-4 inh: 10

How did CN(C)c1ccnc2c[cH-]cc12.[Fe].c1ccc(-[c-]2[c-](-c3ccccc3)[c-](-c3ccccc3)[c-](-c3ccccc3)[c-]2-c2ccccc2)cc1 (centres undefined) do in these assays?
B2AR ag: 1; XBP1 UPR activ: 3; UPR CHOP act: 11; VLA-4 inh: 1; CHOP inh: 88*!
